Source: ChEMBL document CHEMBL1138567, “Regioselective synthesis and antimicrobial screening of novel ketocarbazolodispiropyrrolidine derivatives” (2009)

system: Salmonella enterica subsp. enterica serovar Typhi str. CT18; test: Antimicrobial activity against Salmonella typhi at 50 ug/ml after 24 hrs by agar diffusion method; format: functional; conditions: read-out: IZ
Method in brief: (§1)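 Agar well diffusion: about 9 ml nutrient agar in 9 cm Petri plates, seeded with the test organism. Wells cut with a cork borer and loaded with test compound at 25–100 per ml; tetracycline as control. Plates incubated 24 h at 37 °C. Read-out is the average diameter of the inhibition zone around each well, in mm.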

First: Cc1ccc([C@@H]2CN(C)[C@@]3(C(=O)Nc4ccccc43)[C@]23CCc2c([nH]c4ccccc24)C3=O)cc1
Second: CN1C[C@@H](c2ccc(Cl)cc2)[C@@]2(CCc3c([nH]c4ccccc34)C2=O)C12C(=O)c1ccccc1C2=O
The zone of inhibition at 50 µg/mL of the first is lower: 12 mm for the first, 13 mm for the second.

First: CN1C[C@@H](c2ccccc2)[C@@]2(CCc3c([nH]c4ccccc34)C2=O)C12C(=O)c1ccccc1C2=O
Second: COc1ccc([C@@H]2CN(C)C3(C(=O)c4ccccc4C3=O)[C@]23CCc2c([nH]c4ccccc24)C3=O)cc1
The zone of inhibition at 50 µg/mL of the first is higher: 13 mm for the first, 11 mm for the second.

system: Salmonella enterica subsp. enterica serovar Typhi str. CT18; test: Antimicrobial activity against Salmonella typhi at 75 ug/ml after 24 hrs by agar diffusion method; format: functional; conditions: read-out: IZ; method in brief: as §1

First: Cc1ccc([C@@H]2CN(C)[C@@]3(C(=O)Nc4ccccc43)[C@]23CCc2c([nH]c4ccccc24)C3=O)cc1
Second: CN1C[C@@H](c2ccc(Cl)cc2)[C@@]2(CCc3c([nH]c4ccccc34)C2=O)C12C(=O)c1ccccc1C2=O
The zone of inhibition at 75 µg/mL of the first is lower: 14 mm for the first, 16 mm for the second.

Compared with `CN1C[C@@H](c2ccccc2)[C@@]2(CCc3c([nH]c4ccccc34)C2=O)C12C(=O)c1ccccc1C2=O`, `COc1ccc([C@@H]2CN(C)C3(C(=O)c4ccccc4C3=O)[C@]23CCc2c([nH]c4ccccc24)C3=O)cc1` is higher in zone of inhibition at 75 µg/mL: 14 mm for the first, 16 mm for the second.

system: Staphylococcus aureus; test: Antimicrobial activity against Staphylococcus aureus at 75 ug/ml after 24 hrs by agar diffusion method; format: functional; conditions: read-out: IZ
Method in brief: (§2)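 Agar well diffusion: petri plates (9 cm) with about 9 ml nutrient agar, seeded with the test organism. Wells cut with a cork borer and loaded with test compound at 25, 50, 75 or 100 per ml; tetracycline as control. Incubated 37 °C for 24 h; average inhibition-zone diameter around wells measured (mm).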

`Cc1ccc([C@@H]2CN(C)[C@@]3(C(=O)Nc4ccccc43)[C@]23CCc2c([nH]c4ccccc24)C3=O)cc1` and `CN1C[C@@H](c2ccc(Cl)cc2)[C@@]2(CCc3c([nH]c4ccccc34)C2=O)C12C(=O)c1ccccc1C2=O` are the same in zone of inhibition at 75 µg/mL: 16 mm for the first, 16 mm for the second.

Going from `CN1C[C@@H](c2ccccc2)[C@@]2(CCc3c([nH]c4ccccc34)C2=O)C12C(=O)c1ccccc1C2=O` to `COc1ccc([C@@H]2CN(C)C3(C(=O)c4ccccc4C3=O)[C@]23CCc2c([nH]c4ccccc24)C3=O)cc1`, the zone of inhibition at 75 µg/mL falls from 16 mm to 15 mm.

system: Salmonella enterica subsp. enterica serovar Typhi str. CT18; test: Antimicrobial activity against Salmonella typhi at 25 ug/ml after 24 hrs by agar diffusion method; format: functional; conditions: read-out: IZ; method in brief: as §1

`Cc1ccc([C@@H]2CN(C)[C@@]3(C(=O)Nc4ccccc43)[C@]23CCc2c([nH]c4ccccc24)C3=O)cc1` and `CN1C[C@@H](c2ccc(Cl)cc2)[C@@]2(CCc3c([nH]c4ccccc34)C2=O)C12C(=O)c1ccccc1C2=O` are the same in zone of inhibition at 25 µg/mL: 9 mm for the first, 9 mm for the second.

Molecule `CN1C[C@@H](c2ccccc2)[C@@]2(CCc3c([nH]c4ccccc34)C2=O)C12C(=O)c1ccccc1C2=O` has a zone of inhibition at 25 µg/mL of 9 mm.

system: Proteus vulgaris; test: Antimicrobial activity against Proteus vulgaris at 50 ug/ml after 24 hrs by agar diffusion method; format: functional; conditions: read-out: IZ; method in brief: as §2

Going from `Cc1ccc([C@@H]2CN(C)[C@@]3(C(=O)Nc4ccccc43)[C@]23CCc2c([nH]c4ccccc24)C3=O)cc1` to `CN1C[C@@H](c2ccc(Cl)cc2)[C@@]2(CCc3c([nH]c4ccccc34)C2=O)C12C(=O)c1ccccc1C2=O`, the zone of inhibition at 50 µg/mL falls from 16 mm to 14 mm.

`CN1C[C@@H](c2ccccc2)[C@@]2(CCc3c([nH]c4ccccc34)C2=O)C12C(=O)c1ccccc1C2=O` and `COc1ccc([C@@H]2CN(C)C3(C(=O)c4ccccc4C3=O)[C@]23CCc2c([nH]c4ccccc24)C3=O)cc1` are the same in zone of inhibition at 50 µg/mL: 15 mm for the first, 15 mm for the second.

system: Staphylococcus aureus; test: Antimicrobial activity against Staphylococcus aureus at 50 ug/ml after 24 hrs by agar diffusion method; format: functional; conditions: read-out: IZ; method in brief: as §2

First: Cc1ccc([C@@H]2CN(C)[C@@]3(C(=O)Nc4ccccc43)[C@]23CCc2c([nH]c4ccccc24)C3=O)cc1
Second: CN1C[C@@H](c2ccc(Cl)cc2)[C@@]2(CCc3c([nH]c4ccccc34)C2=O)C12C(=O)c1ccccc1C2=O
The zone of inhibition at 50 µg/mL of the first is higher: 13 mm for the first, 11 mm for the second.

First: CN1C[C@@H](c2ccccc2)[C@@]2(CCc3c([nH]c4ccccc34)C2=O)C12C(=O)c1ccccc1C2=O
Second: COc1ccc([C@@H]2CN(C)C3(C(=O)c4ccccc4C3=O)[C@]23CCc2c([nH]c4ccccc24)C3=O)cc1
The zone of inhibition at 50 µg/mL of the first is higher: 14 mm for the first, 13 mm for the second.

system: Proteus mirabilis; test: Antimicrobial activity against Proteus mirabilis at 25 ug/ml after 24 hrs by agar diffusion method; format: functional; conditions: read-out: IZ; method in brief: as §2

Going from `Cc1ccc([C@@H]2CN(C)[C@@]3(C(=O)Nc4ccccc43)[C@]23CCc2c([nH]c4ccccc24)C3=O)cc1` to `COc1ccc([C@@H]2CN(C)C3(C(=O)c4ccccc4C3=O)[C@]23CCc2c([nH]c4ccccc24)C3=O)cc1`, the zone of inhibition at 25 µg/mL rises from 11 mm to 13 mm.

system: Proteus vulgaris; test: Antimicrobial activity against Proteus vulgaris at 75 ug/ml after 24 hrs by agar diffusion method; format: functional; conditions: read-out: IZ; method in brief: as §2

`Cc1ccc([C@@H]2CN(C)[C@@]3(C(=O)Nc4ccccc43)[C@]23CCc2c([nH]c4ccccc24)C3=O)cc1` and `CN1C[C@@H](c2ccc(Cl)cc2)[C@@]2(CCc3c([nH]c4ccccc34)C2=O)C12C(=O)c1ccccc1C2=O` are the same in zone of inhibition at 75 µg/mL: 18 mm for the first, 18 mm for the second.

First: CN1C[C@@H](c2ccccc2)[C@@]2(CCc3c([nH]c4ccccc34)C2=O)C12C(=O)c1ccccc1C2=O
Second: COc1ccc([C@@H]2CN(C)C3(C(=O)c4ccccc4C3=O)[C@]23CCc2c([nH]c4ccccc24)C3=O)cc1
The zone of inhibition at 75 µg/mL of the first is higher: 18 mm for the first, 16 mm for the second.

system: Staphylococcus aureus; test: Antimicrobial activity against Staphylococcus aureus at 25 ug/ml after 24 hrs by agar diffusion method; format: functional; conditions: read-out: IZ; method in brief: as §2

`Cc1ccc([C@@H]2CN(C)[C@@]3(C(=O)Nc4ccccc43)[C@]23CCc2c([nH]c4ccccc24)C3=O)cc1` and `CN1C[C@@H](c2ccc(Cl)cc2)[C@@]2(CCc3c([nH]c4ccccc34)C2=O)C12C(=O)c1ccccc1C2=O` are the same in zone of inhibition at 25 µg/mL: 9 mm for the first, 9 mm for the second.

`COc1ccc([C@@H]2CN(C)C3(C(=O)c4ccccc4C3=O)[C@]23CCc2c([nH]c4ccccc24)C3=O)cc1` gave a zone of inhibition at 25 µg/mL of 9 mm.

system: Salmonella enterica subsp. enterica serovar Typhi str. CT18; test: Antimicrobial activity against Salmonella typhi at 100 ug/ml after 24 hrs by agar diffusion method; format: functional; conditions: read-out: IZ; method in brief: as §1

First: Cc1ccc([C@@H]2CN(C)[C@@]3(C(=O)Nc4ccccc43)[C@]23CCc2c([nH]c4ccccc24)C3=O)cc1
Second: CN1C[C@@H](c2ccc(Cl)cc2)[C@@]2(CCc3c([nH]c4ccccc34)C2=O)C12C(=O)c1ccccc1C2=O
The zone of inhibition at 100 µg/mL of the first is lower: 16 mm for the first, 19 mm for the second.

First: CN1C[C@@H](c2ccccc2)[C@@]2(CCc3c([nH]c4ccccc34)C2=O)C12C(=O)c1ccccc1C2=O
Second: COc1ccc([C@@H]2CN(C)C3(C(=O)c4ccccc4C3=O)[C@]23CCc2c([nH]c4ccccc24)C3=O)cc1
The zone of inhibition at 100 µg/mL of the first is lower: 18 mm for the first, 21 mm for the second.

system: Proteus mirabilis; test: Antimicrobial activity against Proteus mirabilis at 50 ug/ml after 24 hrs by agar diffusion method; format: functional; conditions: read-out: IZ; method in brief: as §2

Compared with `Cc1ccc([C@@H]2CN(C)[C@@]3(C(=O)Nc4ccccc43)[C@]23CCc2c([nH]c4ccccc24)C3=O)cc1`, `CN1C[C@@H](c2ccc(Cl)cc2)[C@@]2(CCc3c([nH]c4ccccc34)C2=O)C12C(=O)c1ccccc1C2=O` is lower in zone of inhibition at 50 µg/mL: 14 mm for the first, 9 mm for the second.

Going from `CN1C[C@@H](c2ccccc2)[C@@]2(CCc3c([nH]c4ccccc34)C2=O)C12C(=O)c1ccccc1C2=O` to `COc1ccc([C@@H]2CN(C)C3(C(=O)c4ccccc4C3=O)[C@]23CCc2c([nH]c4ccccc24)C3=O)cc1`, the zone of inhibition at 50 µg/mL rises from 9 mm to 15 mm.

system: Proteus mirabilis; test: Antimicrobial activity against Proteus mirabilis at 75 ug/ml after 24 hrs by agar diffusion method; format: functional; conditions: read-out: IZ; method in brief: as §2

First: Cc1ccc([C@@H]2CN(C)[C@@]3(C(=O)Nc4ccccc43)[C@]23CCc2c([nH]c4ccccc24)C3=O)cc1
Second: CN1C[C@@H](c2ccc(Cl)cc2)[C@@]2(CCc3c([nH]c4ccccc34)C2=O)C12C(=O)c1ccccc1C2=O
The zone of inhibition at 75 µg/mL of the first is higher: 16 mm for the first, 14 mm for the second.

First: CN1C[C@@H](c2ccccc2)[C@@]2(CCc3c([nH]c4ccccc34)C2=O)C12C(=O)c1ccccc1C2=O
Second: COc1ccc([C@@H]2CN(C)C3(C(=O)c4ccccc4C3=O)[C@]23CCc2c([nH]c4ccccc24)C3=O)cc1
The zone of inhibition at 75 µg/mL of the first is lower: 13 mm for the first, 17 mm for the second.

system: Proteus mirabilis; test: Antimicrobial activity against Proteus mirabilis at 100 ug/ml after 24 hrs by agar diffusion method; format: functional; conditions: read-out: IZ; method in brief: as §2

Going from `Cc1ccc([C@@H]2CN(C)[C@@]3(C(=O)Nc4ccccc43)[C@]23CCc2c([nH]c4ccccc24)C3=O)cc1` to `CN1C[C@@H](c2ccc(Cl)cc2)[C@@]2(CCc3c([nH]c4ccccc34)C2=O)C12C(=O)c1ccccc1C2=O`, the zone of inhibition at 100 µg/mL rises from 18 mm to 23 mm.

Compared with `CN1C[C@@H](c2ccccc2)[C@@]2(CCc3c([nH]c4ccccc34)C2=O)C12C(=O)c1ccccc1C2=O`, `COc1ccc([C@@H]2CN(C)C3(C(=O)c4ccccc4C3=O)[C@]23CCc2c([nH]c4ccccc24)C3=O)cc1` is higher in zone of inhibition at 100 µg/mL: 15 mm for the first, 20 mm for the second.

system: Proteus vulgaris; test: Antimicrobial activity against Proteus vulgaris at 25 ug/ml after 24 hrs by agar diffusion method; format: functional; conditions: read-out: IZ; method in brief: as §2

Compared with `Cc1ccc([C@@H]2CN(C)[C@@]3(C(=O)Nc4ccccc43)[C@]23CCc2c([nH]c4ccccc24)C3=O)cc1`, `COc1ccc([C@@H]2CN(C)C3(C(=O)c4ccccc4C3=O)[C@]23CCc2c([nH]c4ccccc24)C3=O)cc1` is higher in zone of inhibition at 25 µg/mL: 12 mm for the first, 13 mm for the second.

In the case of `CN1C[C@@H](c2ccccc2)[C@@]2(CCc3c([nH]c4ccccc34)C2=O)C12C(=O)c1ccccc1C2=O`, the zone of inhibition at 25 µg/mL is reported as 11 mm.

system: Proteus vulgaris; test: Antimicrobial activity against Proteus vulgaris at 100 ug/ml after 24 hrs by agar diffusion method; format: functional; conditions: read-out: IZ; method in brief: as §2

Going from `Cc1ccc([C@@H]2CN(C)[C@@]3(C(=O)Nc4ccccc43)[C@]23CCc2c([nH]c4ccccc24)C3=O)cc1` to `CN1C[C@@H](c2ccc(Cl)cc2)[C@@]2(CCc3c([nH]c4ccccc34)C2=O)C12C(=O)c1ccccc1C2=O`, the zone of inhibition at 100 µg/mL rises from 21 mm to 24 mm.

`CN1C[C@@H](c2ccccc2)[C@@]2(CCc3c([nH]c4ccccc34)C2=O)C12C(=O)c1ccccc1C2=O` and `COc1ccc([C@@H]2CN(C)C3(C(=O)c4ccccc4C3=O)[C@]23CCc2c([nH]c4ccccc24)C3=O)cc1` are the same in zone of inhibition at 100 µg/mL: 21 mm for the first, 21 mm for the second.

system: Staphylococcus aureus; test: Antimicrobial activity against Staphylococcus aureus at 100 ug/ml after 24 hrs by agar diffusion method; format: functional; conditions: read-out: IZ; method in brief: as §2

Compared with `Cc1ccc([C@@H]2CN(C)[C@@]3(C(=O)Nc4ccccc43)[C@]23CCc2c([nH]c4ccccc24)C3=O)cc1`, `CN1C[C@@H](c2ccc(Cl)cc2)[C@@]2(CCc3c([nH]c4ccccc34)C2=O)C12C(=O)c1ccccc1C2=O` is lower in zone of inhibition at 100 µg/mL: 20 mm for the first, 19 mm for the second.

`CN1C[C@@H](c2ccccc2)[C@@]2(CCc3c([nH]c4ccccc34)C2=O)C12C(=O)c1ccccc1C2=O` and `COc1ccc([C@@H]2CN(C)C3(C(=O)c4ccccc4C3=O)[C@]23CCc2c([nH]c4ccccc24)C3=O)cc1` are the same in zone of inhibition at 100 µg/mL: 20 mm for the first, 20 mm for the second.
